Compounds with a hit are over-represented: about 11% of the library has one in this group of screens.
M1 antag = antagonists of rat M1 muscarinic receptor; B-score at 10 µM; hit rate 3.4% among 64,000; P08482; CHO-M1 cells, Fluo-4 calcium, ACh EC80 antagonist mode; active compounds read low; AID 628;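 active = calcium fluorescence response, raw or row-and-column corrected B-score, differing from the plate sample mean either way at a set confidence level, mostly lower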
S1P3 ag = S1P3 (human) receptor agonism; Q99500; activation, % at 4.5 µM; S1P3 NFAT-BLA reporter cells, FRET ratio; relative to 1 µM S1P, basal subtracted; AID 373; hit rate 0.1% among 60,000;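 active = activation above the screen-wide mean plus 3 SD, cut at about 4.5% in these data, passing the limit was not always enough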
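Benchmarks: high control 1 µM S1P / System: stable CHO line with human S1P3, Gα16, NFAT-BLA reporter / Dosing: single compound concentration, 4.5 µM final / Timing: 4 h compound at 37 °C, 2 h substrate at RT / Measured by: FRET β-lactamase substrate fluorescence, excitation 405 nm, 460/535 nm emission ratio, background-subtracted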
D1 allo mod = allosteric modulators of human D1 dopamine receptor; HEK293 D1, CRE-luciferase, dopamine EC30 potentiation; actives deviate in either direction; B-score at 10 µM; hit rate 5.9% among 58,000; P21728;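 active = luminescence count or its row- and column-corrected plate score outside the 99.7% band of the plate's sample wells, on either side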
S1P1 ag pot = S1P1 (human) agonism or agonism potentiation. S1P1 CRE-bla cells, forskolin, beta-lactamase FRET, potentiator mode; S1P1 agonist co-added at EC20, 2 nM; 100% = saturating reference agonist, 0% = basal. activation, % at 9.5 µM. hit rate 0.57% among 56,000;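 active = activation above a cutoff set at the mean activation of all tested compounds plus 3 SD, cut at about 54% in these data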;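 note: forskolin at 4 µM as EC80 and the EC20 agonist is SEW2871; 100% = SEW2871 at its EC100 plus forskolin at EC80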
Target sequence (P21453 whole entry, looked up): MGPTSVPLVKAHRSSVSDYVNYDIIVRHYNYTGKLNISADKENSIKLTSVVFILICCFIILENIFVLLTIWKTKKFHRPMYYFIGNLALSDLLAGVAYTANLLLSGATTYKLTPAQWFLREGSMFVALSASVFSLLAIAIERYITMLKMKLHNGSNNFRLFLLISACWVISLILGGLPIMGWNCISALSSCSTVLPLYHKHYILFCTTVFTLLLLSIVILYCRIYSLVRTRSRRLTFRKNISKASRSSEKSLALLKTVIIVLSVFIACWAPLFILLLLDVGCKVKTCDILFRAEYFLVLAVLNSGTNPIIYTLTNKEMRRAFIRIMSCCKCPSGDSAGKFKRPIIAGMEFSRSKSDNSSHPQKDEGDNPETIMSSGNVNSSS
M1 agonist = M1 muscarinic receptor agonism. CHO-M1 cells, Fluo-4 calcium fluorescence, agonist mode; active compounds read high. B-score at 10 µM. hit rate 3% among 64,000;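 active = fluorescence rise, raw or as B-score row- and column-corrected plate score, outside the 99.7% band of its plate's samples, either direction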
M1 antag confirm = confirmation of rat M1 muscarinic receptor antagonists; shares compounds with M1 antag; CHO-M1 cells, Fluo-4 calcium, ACh EC80 antagonism; active compounds read low; calcium response (max-min fluorescence) at 10 µM; hit rate 43% among 1,700;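 active = calcium response below the same-plate mean of wells given acetylcholine alone at its 80%-effect dose, minus 3 SD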;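 note: raw fluorescence intensity difference in arbitrary instrument units and not normalized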
mGluR4 antag = mGluR4 (human) activity, M1 antagonist secondary assay; shares compounds with M1 antag; CHO-mGluR4 calcium flux, Fluo-4 fluorescence, glutamate EC80; active compounds read low; fluorescence response (max-min) at 10 µM; hit rate 0.9% among 1,700; AID 678;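 active = fluorescence response below the plate's average for near-maximal glutamate wells, less 3 SD of those wells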;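 note: raw unnormalized fluorescence span taken in the window right after glutamate addition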
D1 mod confirm = D1 receptor (human) allosteric modulation, confirmed; shares compounds with D1 allo mod; HEK293 D1 CRE-luciferase, dopamine EC30 potentiation; active compounds read high; luminescence at 10 µM; hit rate 88% among 2,200; AID 642;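 active = luminescence in either of two replicates above the same-plate mean plus 3 SD of the low-dose dopamine control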
D1 no dopamine = D1 (human) signaling in absence of dopamine | shares compounds with D1 allo mod | HEK293 D1 CRE-luciferase, luminescence, no dopamine; active compounds read high | luminescence at 10 µM | hit rate 0.8% among 1,900 | AID 646; in the data active = luminescence above about 3900
Isoprot counter = counter-screen for D1 modulators: isoproterenol response in HEK293 cells. HEK293 D1 CRE-luciferase, isoproterenol EC30 counter-screen; active compounds read high. shares compounds with D1 allo mod. luminescence at 10 µM. AID 647. hit rate 63% among 2,200;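 active = luminescence in either replicate above plate mean of wells with a partly effective reference agonist dose plus 3 SD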;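 note: isoproterenol raises cAMP through native beta-adrenoceptor Gs so signal bypasses D1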
* marks the source's active call; other numbers are inactive results; . = not tested or not shown.

SMILES	M1 antag	S1P3 ag	D1 allo mod	S1P1 ag pot	M1 agonist	D1 mod confirm	D1 no dopamine	Isoprot counter	others
Cc1ccc(CN2CC3CC(C2)c2cccc(=O)n2C3)cc1 (configuration not stated)	-0.00769	-1.1	3.33*	-0.3	-0.897	7636	1800	2372
CC(=O)OC1N=C(c2ccccc2)c2ccccc2NC1=O (configuration not stated)	0.388	-4.6	-1.34	1.7	-0.754	.	.	.
O=c1cccc2n1CC1CC2CN(Cc2c(Cl)cccc2Cl)C1 (configuration not stated)	-0.00342	0.1	0.466	.	0.144	.	.	.
O=C(C1CCC(=O)N1C1CCCCC1)N1CCC2(CC1)OCCO2 (configuration not stated)	-0.0193	-0.7	0.397	1.6	-1.68	.	.	.
CCOC(=O)N(c1ccccc1)P1(=S)OCC(C)O1 (configuration not stated)	.	-0.8	.	10.0	.	.	.	.
NCC1(c2ccc3c(c2)OCCO3)CCCC1	-0.254	-2.5	0.454	1.5	-0.247	.	.	.
COc1cc(CN2CCN(C(=O)COc3ccccc3)CC2)cc(OC)c1OC	0.364	-1.3	0.0184	-32.6	-1.02	.	.	.
CCCNS(=O)(=O)c1ccc(OCC(=O)N2CCN(Cc3ccccc3)CC2)cc1	-0.777	-0.3	-0.0291	9.1	-0.00303	.	.	.
COc1ccc(-n2c(O)c(C(C)=NC3CC3)c(=O)[nH]c2=O)cc1	-0.609	-0.9	1.28	-10.1	-0.0118	.	.	.
CN1C2CCC1CC(OC(=O)c1ccc(Cl)cc1)C2 (configuration not stated)	-19.5*	-0.2	0.0914	-30.9	0.0129	.	.	.	M1 antag confirm=60.6*;mGluR4 antag=230
O=c1cccc2n1CC1CC2CN(c2ncnc3c2cnn3-c2ccccc2)C1 (configuration not stated)	0.583	.	-0.188	.	-0.717	.	.	.
CCOC(=O)c1c(N)n(CCN2CCCCC2)c2nc3ccccc3nc12	0.026	0.0	0.376	-6.0	0.0187	.	.	.
CN1CCN(CCC(C#N)(c2ccccc2)c2ccccc2)CC1	-17*	.	.	.	0.0707	.	.	.	M1 antag confirm=16.2*;mGluR4 antag=230
CCCCn1c(O)c(C(CC)=NCCCN(C)C)c(=O)[nH]c1=O	.	-0.4	0.246	-5.1	.	.	.	.
CCOC(=O)N(c1ccccc1)P1(=S)OCCO1	0.147	-1.1	7.42*	-1.1	0.974	19704*	1752	3780*
CCOC(=O)C1=C(C)N(C)C2(C)CC1c1ccccc1O2 (configuration not stated)	-2.39*	-0.1	-0.873	-17.3	0.859	.	.	.	M1 antag confirm=563;mGluR4 antag=209
CCCCn1c(O)c(C(CC)=NCCc2ccccc2)c(=O)[nH]c1=O	0.109	0.2	6.28*	-31.9	1.58	8912*	1568	3084*
O=C1NC(=O)C(CCc2ccncc2)(C2CCCCC2)C(=O)N1	-4.59*	1.3	-0.635	-18.3	0.018	.	.	.	M1 antag confirm=550*;mGluR4 antag=185
FC(F)(F)c1ccc2c(c1)NP(=S)(N1CCOCC1)c1nccn1-2 (configuration not stated)	-0.959	.	0.144	.	-0.165	.	.	.
CN(C)C1=NC(N(C)C)=NP(N(C)C)(N(C)C)=N1	-0.159	-0.6	-0.781	1.8	0.216	.	.	.
O=c1[nH]c2ccccc2c(=O)n1-c1cccc(Cl)c1	1.8	-0.7	9.16*	-12.8	0.169	10464*	1816	3436*
COC(=O)N(c1ccccc1)P1(=S)OCCO1	-0.00566	-0.3	5.31*	-6.8	0.821	11592*	1628	3344*
CCN1CCN(Cc2ccc(C)cc2)CC1	-0.0688	-1.8	-0.188	-14.7	-0.331	.	.	.
C=CCn1c(O)c(C(C)=NCc2cc(OC)cc(OC)c2)c(=O)[nH]c1=O	-1.02	-0.9	3.2*	6.3	-0.0254	9872*	1756	3832*
CC1CN=C(Nc2ccccc2)S1 (configuration not stated)	-0.172	-1.8	.	-15.9	-0.622	.	.	.
SMILES	M1 antag	S1P3 ag	D1 allo mod	S1P1 ag pot	M1 agonist	D1 mod confirm	D1 no dopamine	Isoprot counter	others
O=C(C(Cc1ccccc1)NS(=O)(=O)c1ccc(F)cc1)N1CCC2(CC1)OCCO2 (configuration not stated)	-0.765	.	0.0141	.	1.95	.	.	.
CCCCOCCCn1c(N)c(C(=O)OC(C)COC)c2nc3ccccc3nc21 (configuration not stated)	-0.802	-1.6	6.75*	-3.8	3.84	11516*	1488	3460*
CC1CN=C(Nc2ccc(N(C)C)cc2)S1 (configuration not stated)	-2.12*	-3.9	-3.59	-3.7	-1.56	.	.	.	M1 antag confirm=606;mGluR4 antag=240
CCCCn1c(O)c(C=Nc2c(C)n(C)n(-c3ccccc3)c2=O)c(=O)[nH]c1=O	-2.52*	-0.3	-0.00381	-29.4	-0.341	.	.	.	M1 antag confirm=511;mGluR4 antag=209
CCC(C)NC(=O)c1c(N)n(CCCOC)c2nc3ccccc3nc12 (configuration not stated)	0.142	2.2	5.09*	-94.8	-0.95	9844*	1520	2960*
FC(F)(F)C1=NC(C(F)(F)F)=NP(N2CCOCC2)(N2CCOCC2)=N1	-1.03	0.7	0.242	-34.4	-0.52	.	.	.
COC(=O)c1ccc(CN2CCN(Cc3ccccc3)CC2)cc1	-3.06*	-1.1	0.554	-17.6	0.48	.	.	.	M1 antag confirm=428*;mGluR4 antag=234
CCCCn1c(O)c(C(C)=NCc2ccc(F)cc2)c(=O)[nH]c1=O	0.536	-0.8	4*	-5.3	-0.499	10964*	1708	2908
COCCCn1c(N)c(C(=O)OC(C)COC)c2nc3ccccc3nc21 (configuration not stated)	0.252	0.1	5.55*	-13.0	0.644	8820*	1816	2856
CCCCn1c(O)c(C(C)=Nc2c(C)n(C)n(-c3ccccc3)c2=O)c(=O)[nH]c1=O	-8.36*	-0.8	-0.0111	14.6	1.44	.	.	.	M1 antag confirm=326*;mGluR4 antag=247
CCC(=NCc1ccco1)c1c(O)[nH]c(=O)[nH]c1=O	0.0272	-0.4	8.61*	1.0	-1.12	16800*	.	4016*
CP(=O)(O)CCCN	0.271	-1.0	-0.048	-13.4	-0.0177	.	.	.
CCCCCCOc1ccc(CN2CCN(C)CC2)cc1	-3.25*	-1.2	-3.53*	0.0	-0.394	.	.	.	M1 antag confirm=502*;mGluR4 antag=222
Cc1cccc(N2CCc3c2nc2ccccc2c3N)c1	-0.9	-2.1	-1.8	0.7	-0.785	.	.	.
C=CCn1c(O)c(C(C)=NCc2cccnc2)c(=O)[nH]c1=O	1.61	0.1	0.649	-7.0	-0.446	.	.	.
